Assay results taken from ChEMBL document CHEMBL1148608, “Correlation of antifungal activity with fungal phospholipase inhibition using a series of bisquaternary ammonium salts” (J Med Chem, 2006).
≈ marks a conversion by molar mass, not a printed value. Calls of active or inactive are those of the source. No cut-off for these calls is given here.

Assays:
[1] = system: Cryptococcus neoformans; test: Antifungal activity against Cryptococcus neoformans ATCC 90112; type: functional
[2] = molecular target: T1, Phospholipase B (Cryptococcus neoformans, UniProt Q9P8P2); test: Inhibition of Cryptococcus neoformans H99 PLB1activity
T1 sequence (Q9P8P2 whole entry): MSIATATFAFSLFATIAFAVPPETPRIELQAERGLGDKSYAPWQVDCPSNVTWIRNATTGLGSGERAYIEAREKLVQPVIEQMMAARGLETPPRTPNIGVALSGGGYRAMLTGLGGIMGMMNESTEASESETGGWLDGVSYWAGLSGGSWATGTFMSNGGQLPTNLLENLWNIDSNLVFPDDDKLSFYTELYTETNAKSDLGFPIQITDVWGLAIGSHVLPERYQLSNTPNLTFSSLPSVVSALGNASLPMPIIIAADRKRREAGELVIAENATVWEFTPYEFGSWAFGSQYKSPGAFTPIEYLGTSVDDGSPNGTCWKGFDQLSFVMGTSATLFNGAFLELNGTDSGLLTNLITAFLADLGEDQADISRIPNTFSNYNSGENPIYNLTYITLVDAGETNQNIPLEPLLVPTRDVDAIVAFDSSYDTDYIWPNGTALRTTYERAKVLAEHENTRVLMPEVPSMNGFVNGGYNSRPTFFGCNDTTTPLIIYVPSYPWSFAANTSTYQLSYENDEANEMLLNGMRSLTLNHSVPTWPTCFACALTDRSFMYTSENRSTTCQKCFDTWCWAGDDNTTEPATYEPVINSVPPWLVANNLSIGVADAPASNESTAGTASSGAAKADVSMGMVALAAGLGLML
In short: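 Secreted enzyme from C. neoformans var. grubii H99 grown 72 h on SDA at 30 °C; cells washed and held 24 h at 37 °C in imidazole buffer pH 5.5, and the cell-free supernatant was used. Radiometric assay at 37 °C, pH 4.0 imidazole acetate, with 1 µg protein, 800 µM DPPC plus [14C]DPPC, for 22 min. Lipids were separated by TLC. Compounds at 0.25–250 µM in triplicate, with inhibition relative to the inhibitor-free control.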

[3] = system: Candida albicans; test: Antifungal activity against Candida albicans ATCC 10231; type: functional
[4] = molecular target: Phospholipase A2, major isoenzyme (Sus scrofa) (UniProt P00592); test: Inhibition of porcine pancreatic PLA2 activity at 250 uM
Phospholipase A2, major isoenzyme (Sus scrofa), sequence (P00592 23-146 limits assumed): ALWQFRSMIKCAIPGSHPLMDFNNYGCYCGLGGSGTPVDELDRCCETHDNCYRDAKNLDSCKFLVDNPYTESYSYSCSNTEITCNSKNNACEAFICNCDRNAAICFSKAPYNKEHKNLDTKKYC
In short: (§1)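 Porcine pancreatic PLA2 was diluted in 10 mM Tris/HCl with 10 mM CaCl2, pH 8.2. It was run in the same radiometric assay as the fungal enzyme at 37 °C, using 800 µM DPPC with [14C]DPPC, for a 1 h reaction. Compounds were tested at 250, 25, 2.5 and 0.25 µM final, and inhibition was relative to the inhibitor-free control.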

[5] = molecular target: Phospholipase A2, major isoenzyme (Sus scrofa) (UniProt P00592); test: Inhibition of porcine pancreatic PLA2 activity at 25 uM and below; in short: as §1
[6] = system: RBCs; test: Hemolytic activity as a measure of cytotoxicity against human red blood cells at 87.5 uM; type: functional, Erythrocyte
[7] = system: RBCs; test: Hemolytic activity as a measure of cytotoxicity against human red blood cells at 35 uM; type: functional, Erythrocyte
[8] = system: RBCs; test: Hemolytic activity as a measure of cytotoxicity against human red blood cells at 3.5 uM; type: functional, Erythrocyte
[9] = system: RBCs; test: Hemolytic activity as a measure of cytotoxicity against human red blood cells at 350 uM; type: functional, Erythrocyte
[10] = system: RBCs; test: Hemolytic activity as a measure of cytotoxicity against human red blood cells at 175 uM; type: functional, Erythrocyte
[11] = system: Aspergillus terreus; test: Antifungal activity against Aspergillus terreus ATCC 03-232-378; type: functional
[12] = system: Fusarium solani; test: Antifungal activity against Fusarium solani 04-132-4207; type: functional
[13] = system: Lomentospora prolificans; test: Antifungal activity against Scedosporium prolificans 1-003-040; type: functional
[14] = system: Scedosporium boydii; test: Antifungal activity against Scedosporium apiospermum 1-003-056; type: functional
[15] = system: Aspergillus fumigatus; test: Antifungal activity against Aspergillus fumigatus ATCC 204 305; type: functional
[16] = system: Aspergillus flavus; test: Antifungal activity against Aspergillus flavus ATCC 204 304; type: functional
[17] = Cryptococcus neoformans, ATCC 90112, read-out: MIC
[18] = Candida albicans, ATCC 10231, read-out: MIC

Row | Compound | MIC [1, 17] [µM] | IC50 [2] [µM] | MIC [3, 18] [µM] | Activity [6] [%] | Activity [7] [%] | Activity [8] [%] | Activity [9] [%] | Activity [10] [%] | also measured
1 | C[N+]1(CCCCCCCCCCCC[N+]2(C)CCCC2)CCCC1 | 175 | > 250 | 175 |  |  |  |  |  | 
2 | CCCCCC[N+](CCCCCC)(CCCCCC)CCCCCCCCCCCC[N+](CCCCCC)(CCCCCC)CCCCCC | 17.5 | 7.5 | 8.8 |  |  |  |  |  | inhibition [4]: 90%; inhibition [5]: inactive
3 | C[N+]1(CCCCCCCCCCCC[N+]2(C)CCOCC2)CCOCC1 | 44 | > 250 | 88 |  |  |  |  |  | 
4 | C(CCCCCC[N+]12CCC(CC1)CC2)CCCCC[N+]12CCC(CC1)CC2 | 350 | > 250 | ≥ 350 |  |  |  |  |  | 
5 | CCCC[N+](CCCC)(CCCC)CCCCCCCCCCCC[N+](CCCC)(CCCC)CCCC [listing 1 of 2 here] |  |  |  |  |  |  |  |  | inhibition [4]: 90%; inhibition [5]: inactive
6 | CCCC[N+]1(CCCCCCCCCCCC[N+]2(CCCC)CCCC2)CCCC1.[Cl-].[Cl-] | 88 | > 250 | 88 | 0 | 0 | 0 | 0 | 0 | 
7 | CCCC[P+](CCCC)(CCCC)CCCCCCCCCCCC[P+](CCCC)(CCCC)CCCC.[Br-].[Br-] | 2.5 | > 25 | 8.8 | 0 | 0 | 0 | 15 | 0 | 
8 | CC(C)CC[N+](CCCCCCCCCCCC[N+](CCC(C)C)(CCC(C)C)CCC(C)C)(CCC(C)C)CCC(C)C.[Cl-].[Cl-] | 4.4 | > 7.5 | 2.2 | 4 | 0 | 0 | 100 | 30 | inhibition [4]: 90%; inhibition [5]: inactive
9 | C[N+](C)(C)CCCCCCCCCC[N+](C)(C)C.[Br-].[Br-] [DECAMETHONIUM BROMIDE] | ≥ 350 | > 250 | ≥ 350 | 0 | 0 | 0 | 0 | 0 | 
10 | CCCCC[N+](CCCCC)(CCCCC)CCCCCCCCCCCC[N+](CCCCC)(CCCCC)CCCCC.[Br-].[Br-] | 5.5 | 3.5 | 5.5 | 0 | 0 | 0 | 100 | 5 | inhibition [4]: 90%; inhibition [5]: inactive
11 | CCC[N+](CCC)(CCC)CCCCCCCCCCCC[N+](CCC)(CCC)CCC | 5.5 | 7 | 10 |  |  |  |  |  | 
12 | C[N+](C)(C)CCCCCCCCCCCC[N+](C)(C)C.[Br-].[Br-] | 175 | > 250 | 175 | 0 | 0 | 0 | 0 | 0 | inhibition [4]: inactive; inhibition [5]: inactive
13 | CCCC[N+](CCCC)(CCCC)CCCCCCCCCCCC[N+](CCCC)(CCCC)CCCC.[Cl-].[Cl-] |  | 10 |  | 0 | 0 | 0 | 100 | 5 | MIC [11]: 5.5 µM; MIC [12]: 5.5 µM; MIC [13]: 5.5 µM; MIC [14]: 2.8 µM; MIC [1]: 2.2 µM; MIC [15]: 11 µM; MIC [16]: 22 µM; MIC [3]: 5.5 µM
14 | CC[N+](CC)(CC)CCCCCCCCCCCC[N+](CC)(CC)CC | 11 | > 250 | 22 |  |  |  |  |  | 
15 | C[C@@H]1[C@H](O)[C@@H](C)/C=C/C=C/C=C/C=C/C=C/C=C/C=C/[C@H](O[C@@H]2O[C@H](C)[C@@H](O)[C@H](N)[C@@H]2O)C[C@@H]2O[C@](O)(C[C@@H](O)C[C@@H](O)[C@H](O)CC[C@@H](O)C[C@@H](O)CC(=O)O[C@H]1C)C[C@H](O)[C@H]2C(=O)O [AMPHOTERICIN B] | 0.54 (≈ 0.499 µg/mL) |  | 0.54 (≈ 0.499 µg/mL) |  |  |  |  |  | MIC [11]: 1.1 µM (≈ 1.02 µg/mL); MIC [12]: 0.27 µM (≈ 0.25 µg/mL); MIC [13]: 4.3 µM (≈ 3.97 µg/mL); MIC [14]: 0.54 µM (≈ 0.499 µg/mL); MIC [15]: 0.54 µM (≈ 0.499 µg/mL); MIC [16]: 0.54 µM (≈ 0.499 µg/mL)
16 | CCCC[N+](CCCC)(CCCC)CCCCCCCCCCCC[N+](CCCC)(CCCC)CCCC [listing 2 of 2 here] | 2.2 |  | 5.5 |  |  |  |  |  | 
17 | CCCCCCCC[N+](CCCCCCCC)(CCCCCCCC)CCCCCCCCCCCC[N+](CCCCCCCC)(CCCCCCCC)CCCCCCCC | 35 | > 250 | 100 |  |  |  |  |  | 
